# PolyA inhibitor: yeast polyadenylation inhibition; S. cerevisiae SKY197-pL101 polyadenylation reporter, beta-gal luminescence; efflux-impaired pdr1/pdr3 knockout yeast; score 100 = 6 SD above DMSO; activity score, % at 12 µM; 300,000 tested, 0.02% active; AID 1875;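 active means lowest replicate activity score at least 50, where 100 means six control SD above control mean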;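 further: yeast exposed to compound for 9 h at 30 °C; higher score means more reporter readthrough which indicates perturbed polyadenylation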
# AHR activator: human AHR activation. P35869. AHR-responsive luciferase reporter cells, luminescence. activation, % at 5 µM. 320,000 tested, 2.5% active; in the data active means activation above about 47%;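 further: 0% = vehicle wells and 100% = reference agonist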
# proCasp7 act: activates human procaspase-7, counter-screen for procaspase-3 activators; recombinant procaspase-7, Ac-DEVD-pNA absorbance 405 nm; D23A/D198A/D206A triple mutant, cannot self-cleave; scale: DMSO 0, 5 µM enzyme 100; activation, % at 8.5 µM; 330,000 tested, 0.093% active; AID 463210;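 active means percent activation above the screen-wide mean plus 3 SD, cut at about 25% in these data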
# Target sequence (P55210 whole entry D23A/D198A/D206A): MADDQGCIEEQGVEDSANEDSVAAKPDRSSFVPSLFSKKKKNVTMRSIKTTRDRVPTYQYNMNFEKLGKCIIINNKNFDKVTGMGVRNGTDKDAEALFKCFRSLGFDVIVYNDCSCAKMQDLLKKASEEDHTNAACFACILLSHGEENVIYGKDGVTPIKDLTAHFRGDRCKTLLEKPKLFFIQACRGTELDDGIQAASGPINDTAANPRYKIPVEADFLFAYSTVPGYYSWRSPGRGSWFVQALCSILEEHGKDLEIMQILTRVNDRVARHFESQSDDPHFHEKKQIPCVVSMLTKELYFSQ
#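 Replicates: singlicate. Assay system: Procaspase-7 triple mutant (PC-7 D3A). Signal: 405 nm absorbance of p-nitroaniline. Times: 1 h preincubation, 2 h reaction. Buffer or medium: Zinc-free HEPES pH 7.4 with 300 mM NaCl, 0.01% Triton X-100. Also added: DEVD-pNA substrate. Benchmarks: DMSO wells as 0%, DMSO with 5 µM added PC-7 as 100%.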
# proCasp3 act: activates human procaspase-3; P42574; recombinant procaspase-3 D3A, Ac-DEVD-pNA absorbance 405 nm; activation, % at 8.5 µM; 330,000 tested, 0.11% active; AID 463141;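 active means activation above the mean of all tested compounds plus 3 SD, cut at about 21% in these data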;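 further: 0% = DMSO alone and 100% = DMSO wells spiked with extra 5 µM PC-3 D3A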
# Target sequence (P42574 whole entry D9A/D28A/D175A): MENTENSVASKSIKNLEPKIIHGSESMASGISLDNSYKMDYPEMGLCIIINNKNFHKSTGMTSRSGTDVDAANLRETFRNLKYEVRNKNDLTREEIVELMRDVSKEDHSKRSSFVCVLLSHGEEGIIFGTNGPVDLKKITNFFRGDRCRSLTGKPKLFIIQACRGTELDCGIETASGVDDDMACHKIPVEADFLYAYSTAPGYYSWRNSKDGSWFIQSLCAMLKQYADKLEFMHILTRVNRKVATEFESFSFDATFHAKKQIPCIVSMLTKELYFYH
#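 material = Procaspase-3 D3A mutant | probe or stimulus = Ac-DEVD-pNA | compound = single dose, 8.5 µM nominal compound, 0.8% DMSO | timing = 1 h preincubation, 2 h reaction | measured by = 405 nm absorbance of p-nitroaniline, reads at 0 and 120 min | benchmarks = DMSO-only low control, 5 µM PC-3 D3A high control | repeats = singlicate, each compound tested once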
# * hit, by the source's call; . = no result given. Most compounds without a hit are left out; they make up all but 2.6% or so of the library.
SMILES,PolyA inhibitor,AHR activator,proCasp7 act,proCasp3 act
Cc1cc(NS(=O)(=O)c2ccc(NC(=O)c3cnc4sccn4c3=O)cc2)nc(C)n1,0.7,-0.7,-13.4,-3.0
Clc1ccc(/C=N/Nc2nnc(-c3ncc[nH]3)c3ccccc23)cc1,-14.2,75.7*,11.6,2.2
COc1ccccc1NC(=O)C/C(C)=N/NC(=O)c1ccccn1,-8.6,11.9,14.8,6.9
O=C(N/N=C/c1c(Cl)cccc1Cl)c1ccccc1F,-18.4,59.9*,8.0,-1.5
COc1cc(NC(=O)C2CCCC2)c(OC)cc1Cl,-18.6,6.6,1.2,-5.2
C/C(=N\Nc1nc(N)cc(Cl)n1)c1cccc(N)c1,-8.9,65.3*,-2.3,1.0
COc1ccc(/C=C/c2c(-c3cccc(C)c3)oc3ccc(N4CCOCC4)cc23)cc1,13.3,62.3*,-4.6,-6.1
COc1cc(C#Cc2c(-c3cncn3C)n(C)c3ccc(-c4cnc(OC)nc4)cc23)cc(OC)c1,.,51.1*,-6.8,-7.2
COc1ccc(NC(=O)Nc2cccc(NC(C)=O)c2)c(OC)c1,-4.3,15.2,-23.4,-0.4
CSc1nc2c(c(=O)[nH]1)C(c1ccncc1)C(C(=O)OC(C)C)=C(C)N2 (stereo not drawn),20.0,51.3*,12.4,-13.3
CC(=NCc1cccnc1)C1=C(O)c2ccccc2C1=O,-1.4,74.4*,0.9,-4.5
C/C(=N\NC(N)=O)c1ccccc1Cl,-14.9,1.0,-2.6,6.9
COc1ccc(NC(=O)N2CCn3c2nc2ccccc23)cc1,-2.7,29.9,-5.7,-3.5
COc1ccc(-c2nc(-c3cccc(C)c3)[nH]c(=O)c2C#N)cc1,8.3,0.2,6.5,-14.7
Cc1ccn(S(=O)(=O)c2ccc(N3CCCC3=O)cc2)n1,-4.7,1.7,0.5,6.1
CCOc1ccccc1C1N=C(c2ccc(OC)cc2)CC(c2ccccc2O)N1 (stereo not drawn),-6.6,16.9,-12.0,-4.2
O=C(Cn1c(=O)n(-c2ccc(F)cc2)c(=O)c2sccc21)NC1CCCCC1,0.9,-1.4,0.2,-6.4
COCc1c(C#N)c(NCCc2ccccc2)nc(C)c1[N+](=O)[O-],-22.9,78.0*,-16.5,-9.1
COc1ccccc1Nc1nc(-c2sc(NC(=O)c3ccco3)nc2C)cs1,5.4,78.9*,-2.1,6.6
c1ccc2c(Nc3nc(N4CCOCC4)c4ccccc4n3)cccc2c1,-34.9,71.1*,3.8,1.7
CC(=O)Nc1nc(-c2ccc(Cl)cc2)nc(C)c1C(C)=O,-1.8,73.1*,-11.9,7.5
CCCS(=O)(=O)n1nc(-c2ccc(Br)cc2)cc1N,15.8,58.0*,-7.2,7.5
Cn1cccc1C(=O)NC(=O)COC(=O)CCNS(=O)(=O)c1cccc(C(F)(F)F)c1,.,1.2,-3.0,9.0
O=C(N/N=C/c1cccnc1)c1cc(-c2cccs2)nc2ccccc12,-4.1,75.9*,6.7,2.1
FC(F)(F)c1nnc2ccc(Sc3ccccn3)nn12,7.0,-1.2,6.8,14.3
SMILES,PolyA inhibitor,AHR activator,proCasp7 act,proCasp3 act
COc1cccc(CN(C)C(=O)[C@@H](NC(=O)c2ccc(C)cc2)C(C)C)c1,7.7,0.6,9.1,-0.2
CCOC(=O)Nc1nnc(/C=C/c2ccc(OC)cc2)s1,-4.5,74.3*,-15.2,3.6
C(=C\c1nnc2c3ccccc3ncn12)/c1ccccc1,-18.7,67.4*,0.9,5.9
COc1ccc(-c2nc3c4ccccc4ccn3c2CN2CCOCC2)cc1OC,-11.5,58.4*,0.8,6.4
CCn1c(SCC(=O)Nc2ccc3c(c2)c2ccccc2n3CC)nnc1-c1cnccn1,15.3,15.1,-5.7,-8.2
COc1ccc2c(OC)cc(-c3ccccc3)nc2c1,-9.1,70.4*,12.8,5.5
COc1cc2c(cc1NC(=O)C(C)N1CCN(S(=O)(=O)c3ccccc3[N+](=O)[O-])CC1)oc1ccccc12 (stereo not drawn),4.9,41.7,4.9,-1.1
O=S(=O)(Nc1ccc(-c2cn3c(n2)SCC3)cc1)c1ccccc1F,3.3,5.3,-0.8,-6.5
C=C(C)CCC(C)N1CCC(n2nccc2NC(=O)CCCc2ccccc2)CC1 (stereo not drawn),1.0,4.7,-6.9,13.5
CC(C)(C)c1ccccc1NC(=O)c1cc(-c2ccncc2)nc2ccccc12,.,52.5*,5.2,-0.5
COc1ccc2c(c1)CCC1C2=NN(/C(C)=C\C(C)=O)C1c1ccc(F)cc1 (stereo not drawn),-8.0,60.1*,-21.1,-4.6
Cn1cncc1C#Cc1ccc2cc(CCCO)oc(=O)c2c1,.,18.4,3.9,8.2
CCCONC(=O)Nc1ccccc1[N+](=O)[O-],-8.2,53.3*,-16.0,-3.4
COc1ccccc1-c1nnc(N)s1,-1.0,1.4,-0.2,6.6
CC(=O)c1cccc(Nc2nc(-c3sc(C)nc3C)cs2)c1,-6.3,-2.1,5.2,-3.2
N#C/C(=C/c1ccc([N+](=O)[O-])cc1)C(=O)Nc1ccccc1O,6.9,67.8*,-7.5,5.0
O=C(Nc1cnccn1)Nc1ccccc1F,-6.0,60.6*,4.7,0.8
O=C/C(=C\Nc1ccc(Cl)cn1)c1nc2ccccc2o1,3.7,36.5,-2.2,-24.9
C(=N\Nc1nc(-c2cccnc2)nc2ccccc12)/c1ccccc1,0.4,58.0*,-10.2,-10.0
CCc1nc2c(sc3nc4c(cc32)COC(C)(C)C4)c(=O)n1Cc1ccccc1,11.1,5.0,0.2,6.7
COc1ccc2c(c1)sc1nc(-c3ccccc3)cn12,-24.4,56.5*,-1.1,1.4
O=C(NC(=S)Nc1ccccc1O)c1ccc(-c2ccc(Cl)cc2)o1,-31.8,67.0*,-21.1,-14.3
O=C(Nc1nc2cc3c(cc2s1)OCCO3)c1cccc(N2C(=O)CCC2=O)c1,10.4,52.2*,-3.4,3.2
Cc1ccccc1NC(=O)CC1C(=O)Nc2ccccc2N1CC(=O)N(C)C1CCS(=O)(=O)C1 (stereo not drawn),.,60.0*,-6.1,3.1
CC(CCc1ccccc1)NC(=O)c1cc2sccc2n1C (stereo not drawn),7.6,0.8,12.3,-0.3
Cc1ccsc1C(=O)NNC(=O)c1cccc(S(=O)(=O)N2CCCC2)c1,.,1.3,-5.5,0.8
COc1cc2c(cc1NC(=O)c1cccc([N+](=O)[O-])c1)oc1ccccc12,5.4,58.5*,6.1,-1.2
Cc1cc(OCC(=O)Nc2ccccc2C)no1,.,-0.4,3.0,2.1

# Source: PubChem (several laboratories)
